The RNAGym collection of RNA variant scans (doi:10.1126/science.aae0568)
This sample holds only a part of the variants without activity.

B1: tRNA (parent)
chain: GUUCCGUUGGCGUAAUGGUAACGCGUCUCCCUCCUAAGGAGAAGACUGCGGGUUCGAGUCCCGUACGGAACG

Variants of: B1
Test: yeast fitness relative to wild type (ratio to wild type); higher = fitter; tRNA-Arg(CCU), competitive growth, 37 C, YPD
Method in brief: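 For this measurement, the tRNA-Arg(CCU) gene was varied by chemical synthesis at a 3% per-site mutation rate across 69 sites, and each variant was placed at the native genomic locus in Saccharomyces cerevisiae. The pooled strains went through a 24-hour competition in YPD at 37°C in six parallel replicates, with amplicons from start and end populations read by 100-nucleotide paired-end sequencing. Darwinian fitness relative to wild type followed from the change in each genotype's frequency. Genotypes needed ≥ 100 starting reads, and estimates < 0.5 were set to 0.5.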

Row | Variant | yeast fitness
1 | GUUCCGUUGGCGUAAUGGUAACGCGUCUCCCUCCUAAGAAGAAGACUGCGGGUUCGAGUCUCGUACGGAACG | 0.866
2 | GUUCCGUUGGCGUGAUGGUAACGCGUCUCCCUCCUAAGGAGAAGACUGCCGGUUCGAGUCCCGUAUGGAACG | ≤ 0.5
3 | GUUCCGUUGACGUCAUGGUAAUGCGUCUCCCUCCUAAGGAGAAGACUGCGGGUUCGAGUCCCGUACGGAACG | ≤ 0.5
4 | GUUCCGUUGGCGUAAUGGUAACGCGUCUCGCUCCUAAGGAGAAGACUGCGAGUUCGAGUCCCGUACGGAACG | 0.566
5 | GUUCCGUCGGCGUAACGGUAACGCCUCUCCCUCCUAAGGAGAAGACAGCGGGUUCGAGUCCCGUGCGGAACG | ≤ 0.5
6 | GUUCCAUUGGCGUAAUGGUAACGCGUCUCCCUACUAAGGAGAAGACUGCGGGUUCGAAUCCCGUCCAGAACG | ≤ 0.5
7 | GUUCCGUUGGCGUAAUGGUAACGGGUCUCCCUCCUAGGGAGCAGACUGCGGGUUCGAGUCCCGUACGGAUCG | ≤ 0.5
8 | GUUCCGUUCGCGUUAUGGUAACGCGUCCCCCUCCGAAGGAGAAGACUGCGGGUUCGAGUCCCGUACGGAACG | 0.623
9 | GUUCCGUCGGCGUAAUGGAAAGGUGUCUCCCUGCUAAGGAGAAGACUGCGGGUUCGAGUCCCGUACGGAACG | ≤ 0.5
10 | GUUUCGUUGGCGUUAUGGUAACGCGUCUCCCUUCUAAGGAGAAGACUGGGGGUUAGAGUCCCGUACGGAACG | ≤ 0.5
11 | GCUCCGUUGGCGUAAUGGUAACGCGUCUCCCUCCUAAGGAGGAGACUGCGGGUUCGAGUCCCAUACGGAACG | 0.543
12 | GUUCCGUUGGCGUAAUGGUAACGCGUCUCCCUCCUAAGGAAAAGACUGCGGGUUCGAGUCCCGCACGGAACG | 1.07
13 | GUUCCGUUGGCGUAAUGGUAACGCGUCGCCCUCCUAGGGAGAAGACUGCGGGUUCGAGUCCCGUACGGAACG | 0.586
14 | GUUCCGCUGGCGUAAUGGUAACGCGUCUCCCUCCUAAGGGGAAGACUGCGGGUUCGAGUCCCGUACGGAACG | 0.822
15 | GUCCCGUUGGCGUAAUGGUAACGCGUCUCCGUCCUAAGGAGAAGACUGCGGGUUCGGGUCCCGUACGGAACG | 0.589
16 | GUUCCGUUGGCGUAAUGGUAAAGCGUCUCCCUCUUAAGGAGAAGACUGCGGGUUCGAGUCCCGUACGGAACG | 0.761
17 | GUUCCGUUGCCGUAAUGGUAACGCGUCUCCCUCCUAGGGAGAAGACUGCGGAUUGGAGUCCCGUACGGAACG | 0.567
18 | GUUCCGUUGGCGUAAUGGUAACGCGUCUCCCUCCUAAGGAGGAGACUGCGGGUUCAAGUCCCCUACGGAACG | 0.51
19 | GUUCCGUUGGCGUAAUGGUAACGCGUCUCCCUCUUAAGGAGAAGACUGCGGGUGCGAGUCCCGUACGGAACG | 0.612

Row | Variant | yeast fitness
20 | GUUCCGUUGGCGUAAUGGUAACGCGUCUCCCUCCUAAGGAGAGGACUACAAGUUCGAGUCCUGUACGGAACG | ≤ 0.5
21 | GUUUCGUUGGCGUAAUGGUGACGCGUCCCCUUCCUAAGGAGAAGACUGCCGGUUGGAGCUCCGUACUGAACG | ≤ 0.5
22 | GUUCCGUUGGCGUAAUGGUAACACGUCUCCCUCCUAAGGAGAACACUGCGGGUUCGAGUCGCGUACGGAACG | ≤ 0.5
23 | GUUCCGUUGGCGUAAUGGUAACGCGUCUCCCUCCUAAGGAGAAGACUGCGGCUUCGAGUCCCGAACGGAACG | 0.573
24 | GUUCCGUUGGCGUAACGGUAACGCGUCUCCCUCCUAAGGAGACGACUGCGGGUAUGAGUUCCGUACGAAACG | ≤ 0.5
25 | GUUGCGAUGGCGUAAUGGUAACGCGUCUCCCUCCUAAGGAGAAGACUGCGGGUUCGAGACCCGUACGGAACG | 0.621
26 | GUUCCGUUGGAGUAAUGGUAACGCGUCUCCCUUCUAAGGAGAAGACUGUGGGUUCGAGUCUCGUACGGAACG | ≤ 0.5
27 | GUUCCGUUGGCGUAAGGGUAACGCGUCUCCCUCCUAAGGAGAUGACUGCCGGUUCGAGUCCCGUACAGAACG | ≤ 0.5
28 | GUUCCGUUGGCGUAAUGGUCACGCGUCUCCCCCCUAAGGAGAAGACUGCGGGUUCGAGUCCCGUACGGAACG | 0.985
29 | GUUCCGUUGGCGUAAUGGUAACGCGUCUCCCUCCUUAGGAGAAGACUAAGGGUUCGAGUCCCGUACGGAACG | ≤ 0.5
30 | GUUCGGUUGGCGUAAUGGUAACGCGUCUCCUCCCUAAGGAGAAGACUGCGGGUGUGAGUCUCGUACGGAACG | ≤ 0.5
31 | GUUCCGUUGGCGUAAUGCUAACGCGUCUCCCUCCUAAGGAGAAGACUGCGGGUUCGAGUCCAGUACGGAACG | ≤ 0.5
32 | GUUCCGUAGGCGUAAUGGUAACGCGUCACCGUCCUAAGGAGAAGACUGCGGGUUCGAGUCCCGUUCGGCACG | ≤ 0.5
33 | GUUCUGUUGGCCUAAUGGUAACGCGUCUCCCUCCUAAGGCGAAGACUGCGGGUUCCAGUCCCGUACGGAACG | ≤ 0.5
34 | GUUCCGUUGGCGAAAUGGUAACGCGUUUCCCUCCUAAGGAGAAGACUGCGGGUUCGGGUCCCGUAUGGAACG | ≤ 0.5
35 | GUUCCGUUGGCGUAAUGGUAACGGGUCUCCCUCCUGAGGAGCAGACUGCGGGUUCGAGUCUGGUACGGAACG | ≤ 0.5
36 | GUUCCGUUGGAGUAAUGGUAACGCGUCUCCGUCCUAAGGAGAAGACUGCGGGUUCGAGUUCCGUACGGAACG | ≤ 0.5
37 | GUUCCGUUGGCGUAAUGGUAACGCGUCUCCCUCCUAAGGAGUAGACUGCGGGUUCGAGUCCCGUACAGAACG | 0.758
38 | GUUCCGUUGGCGUCAUGGUAACGCGUCUCCCUCCUAAGGAGAAGACUGCGGGUUCGUGUCCUGUACAGAACG | 0.508
